From ChEMBL document CHEMBL1141333, “Molecular-targeted antitumor agents. 15. Neolamellarins from the marine sponge Dendrilla nigra inhibit hypoxia-inducible factor-1 activation and secreted vascular endothelial growth factor production in breast tumor cells” (J Nat Prod, 2007)
pIC50: −log10 of the molar value. Active and inactive are the calls of the source. The calls are words filed in the database; no cut-off is given here.

Legend:
T47D [1] = test: Inhibition of 1,10-phenanthroline-induced HIF1 activation in T47D cells at 10 uM by reporter gene assay; format: cell-based; parameters: scale not given: the % may be the effect or the level left; details: Homo sapiens
Procedure, shortened: (§1)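 Transfected T47D luciferase reporter for HIF-1. HIF-1 was induced either by hypoxia (1% O2) or by 1,10-phenanthroline (10 μM) during compound treatment. Luciferase activity was read out and concentration-response was tested at 1, 3 and 10 μM. Compounds came from 4 mM DMSO stocks. Emetine at 1 μM was the positive control.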

T47D [2] = test: Antiproliferative activity against human T47D cells under normoxic conditions after 48 hrs; format: functional, cell-based
Procedure, shortened: (§2)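 T47D proliferation/viability measured by Neutral Red; % inhibition = [1 − OD540(treated)/OD540(control)] × 100. Hypoxic exposure was 1% O2 for 16 or 48 h, with compounds at up to 10 μM. Normoxic incubation was 48 h. Compounds were dissolved as 4 mM DMSO stocks.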

T47D [3] = test: Inhibition of HIF1 activation in T47D cells at 10 uM by reporter gene assay; format: cell-based; details: Homo sapiens; procedure, shortened: as §1
T47D [4] = test: Antiproliferative activity against human T47D cells under hypoxic conditions upto 10 uM after 16 to 48 hrs by neutral red assay; format: functional; procedure, shortened: as §2
T47D [5] = test: Antiproliferative activity against human T47D cells under normoxic conditions at 10 uM after 48 hrs; format: functional; procedure, shortened: as §2
T47D [6] = test: Inhibition of hypoxia-induced VEGF protein level in T47D cells at 3 uM by ELISA; format: functional, cell-based; details: Homo sapiens
Procedure, shortened: (§3)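 Exponentially grown T47D cells were exposed to compound for 16 h under hypoxia (1% O2) or 1,10-phenanthroline (10 μM). Secreted VEGF in conditioned media was measured by ELISA. Cells were lysed and lysate protein was measured by Micro BCA; VEGF was normalized to lysate protein. Triplicate wells, mean ± SD.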

[7] = Inhibition of HIF1 activation in T47D cells by reporter gene assay; format: cell-based; details: Homo sapiens; procedure, shortened: as §1
T47D [8] = test: Inhibition of 1,10-phenanthroline-induced VEGF protein level in T47D cells at 10 uM by ELISA; format: functional, Homo sapiens; parameters: scale not given: the % may be the effect or the level left; procedure, shortened: as §3
T47D [9] = test: Antiproliferative activity against human T47D cells under normoxic conditions at 1 uM after 48 hrs; format: functional; procedure, shortened: as §2
T47D [10] = test: Inhibition of hypoxia-induced VEGF protein level in T47D cells at 10 uM by ELISA; format: functional, Homo sapiens; parameters: scale not given: the % may be the effect or the level left; procedure, shortened: as §3
[11] = Inhibition of 1,10-phenanthroline-induced HIF1 activation in T47D cells by reporter gene assay; format: cell-based; details: Homo sapiens; procedure, shortened: as §1

| pIC50 [7] | pIC50 [11] | Structure (SMILES) | Activity (T47D [1]) | Activity (T47D [2]) | inhibition (T47D [3]) | Activity (T47D [4]) | Activity (T47D [5]) | Activity (T47D [6]) | Activity (T47D [8]) | Activity (T47D [9]) | Activity (T47D [10]) |
| --- | --- | --- | --- | --- | --- | --- | --- | --- | --- | --- | --- |
|  |  | O=C(Cc1ccc(O)cc1)n1cc(-c2ccc(O)cc2)c(-c2ccc(O)cc2)c1 [NEOLAMELLARIN A] | 58% | inactive | 26% | <20% |  |  |  |  |  |
|  |  | O=C(Cc1ccc(O)cc1)N1C(=O)C(c2ccc(O)cc2)=C(c2ccc(O)cc2)C1O (stereo unspecified) [5-HYDROXYNEOLAMELLARIN B] | 33% | inactive | 22% | <20% |  |  |  |  |  |
|  |  | O=C(Cc1ccc(O)cc1)N1CC(c2ccc(O)cc2)=C(c2ccc(O)cc2)C1=O [NEOLAMELLARIN B] | 42% | inactive | 23% | <20% |  |  |  |  |  |
| 5.72 | 5.43 | O=C(C(O)c1ccc(O)cc1)n1cc(-c2ccc(O)cc2)c(-c2ccc(O)cc2)c1 (racemic) [7-(R/S)-HYDROXYLAMELLARIN A] |  |  | 98% | <20% | 34% | inactive | 33% | -8% | 87% |
